Data reported in article PMC7490575 (Molecular Diversity, 2020).

Tests used:
[1] = test system: A/Puerto Rico/8/34 (H1N1) influenza virus; assay: Cell protection assay, influenza virus in MDCK cells; format: cell-based, influenza virus A/PR/8/34 (H1N1)
Coxsackie B3 virus = assay: Cell protection assay, Coxsackie B3 virus in Vero cells; format: cell-based, coxsackievirus B3
Outline: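 Confluent Vero monolayers given test compound, infected with Coxsackie B3 (m.o.i. 0.01), held 48 h at 36 °C, 5% CO2. Viability read by MTT (OD 540 nm) against virus-only wells; IC50 is 50% cell protection. […] SI = CC50/IC50.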

SMILES	antiviral activity against influenza virus A/PR/8/34 (H1N1), in words [1]	antiviral activity against Coxsackie B3 virus, in words (Coxsackie B3 virus)
Cc1[nH]c(=O)[nH]c(=O)c1CCCCc1cn([C@@H]2O[C@H](CO)[C@@H](O)[C@H]2O)nn1 [Compound 8o, 6-Methyl-5-{[1-(β-D-ribofuranosyl)-1H-1,2,3-triazol-4-yl]butyl}-2,4(1H,3H)-pyrimidinedione]	completely inactive	
NC(=O)c1ncn([C@@H]2O[C@H](CO)[C@@H](O)[C@H]2O)n1 [Ribavirin, 1-β-D-ribofuranosyl-1,2,4-triazole-3-carboxamide]		inactive
Cc1[nH]c(=O)[nH]c(=O)c1Cc1cn([C@@H]2O[C@H](CO)[C@@H](O)[C@H]2O)nn1 [Compound 8m, 6-Methyl-5-{[1-(β-D-ribofuranosyl)-1H-1,2,3-triazol-4-yl]methyl}-2,4(1H,3H)-pyrimidinedione]	antiviral activity was demonstrated	
Cc1[nH]c(=O)[nH]c(=O)c1CCCc1cn([C@@H]2O[C@H](CO)[C@@H](O)[C@H]2O)nn1 [Compound 8n, 6-Methyl-5-{[1-(β-D-ribofuranosyl)-1H-1,2,3-triazol-4-yl]propyl}-2,4(1H,3H)-pyrimidine-dione]	antiviral activity was demonstrated	
O=c1[nH]c(=O)n(CCCc2cn([C@@H]3O[C@H](CO)[C@@H](O)[C@H]3O)nn2)c2ccccc12 [Compound 4h, N1-{[1-(β-D-ribofuranosyl)-1H-1,2,3-triazol-4-yl]propyl}-2,4(1H,3H)-quinazolinedione]	antiviral activity was demonstrated	
